Published values gathered from unrelated publications.
Each line is one published result; the experiments were not run side by side.
EIF2AK4 S808G C-terminal kinase domain: eIF-2-alpha kinase GCN2, C-terminal kinase domain (EIF2AK4, Homo sapiens, UniProt Q9P2K8, S808G)
EIF2AK4 S808G: eIF-2-alpha kinase GCN2 (EIF2AK4, Homo sapiens, UniProt Q9P2K8, S808G)

| SMILES | target | effect on | technique | concentration | remaining binding [%] |
| --- | --- | --- | --- | --- | --- |
| CCC(=N\O)/C(C)=C/c1ccc(F)cc1 | EIF2AK4 S808G C-terminal kinase domain | cell-free assay | competition with immobilised ligand | 1 µM | 70 |
| C=CC(=O)N1CCC(C(=O)NCC(=O)N2CCN(c3nc(-c4cnc(N)nc4C(F)F)nc(N4CCOCC4)n3)CC2)CC1 | EIF2AK4 S808G C-terminal kinase domain | binding | competition with immobilised ligand | 1 µM | 100 |
| O=C(NS(=O)(=O)c1ccc(NCC2CCOCC2)c([N+](=O)[O-])c1)c1ccc(N2CCN(Cc3ccc(C(F)(F)F)cc3-c3ccc(Cl)cc3)CC2)cc1Oc1cnc2[nH]ccc2c1 | EIF2AK4 S808G C-terminal kinase domain | cell-free assay | competition with immobilised ligand | 1 µM | 85 |
| CN(C)c1ncc(F)c(-c2cnn3ncccc23)n1 | EIF2AK4 S808G | binding |  | 1 µM | 100 |
| Cc1cnc(Nc2ccc(C(=O)N3CCC(N4CCCC4)CC3)cc2)nc1-c1cc2ccccc2s1 | EIF2AK4 S808G C-terminal kinase domain | binding | competition with immobilised ligand | 1 µM | 0 |
| CN(C)c1nccc(-c2cnn3ncccc23)n1 | EIF2AK4 S808G | binding |  | 1 µM | 100 |
| O=S(=O)(NC1CCC(c2cc(F)ccc2F)(S(=O)(=O)c2ccc(Cl)cc2)CC1)C(F)(F)F (stereo not shown) | EIF2AK4 S808G C-terminal kinase domain | cell-free assay | competition with immobilised ligand | 1 µM | 100 |
| O=C(NCCCN1CCOCC1)c1ccc(Nc2ncc(Cl)c(-c3ccc(Cl)s3)n2)cc1 | EIF2AK4 S808G C-terminal kinase domain | binding | competition with immobilised ligand | 1 µM | 0.35 |
| C[C@@H]1CCN(c2nccc(-c3cnn4ncccc34)n2)C1 | EIF2AK4 S808G | binding |  | 1 µM | 78 |
| CCN1CCN(Cc2ccc(C(=O)Nc3ccc(C)c(Oc4ccc5c(c4)CC(=O)N5)c3)cc2C(F)(F)F)CC1 | EIF2AK4 S808G C-terminal kinase domain | binding | competition with immobilised ligand | 1 µM | 100 |
| O=C(c1ccc(Nc2nccc(-c3cc4ccccc4s3)n2)cc1)N1CCC(N2CCCC2)CC1 | EIF2AK4 S808G C-terminal kinase domain | binding | competition with immobilised ligand | 1 µM | 5.2 |
| Cc1cnn2ncc(-c3ccnc(N(C)C)n3)c2c1 | EIF2AK4 S808G | binding |  | 1 µM | 96 |
| CC(=O)N1CCC(c2ccc(C(=O)NC3=NCCN3)cc2C(F)(F)F)CC1 | EIF2AK4 S808G C-terminal kinase domain | cell-free assay | competition with immobilised ligand | 1 µM | 52 |
| COc1cnc(Nc2cccc(S(N)(=O)=O)c2)nc1N1CCN(c2ccccc2)CC1 | EIF2AK4 S808G C-terminal kinase domain | binding | competition with immobilised ligand | 1 µM | 95 |
| Cn1nc(C(F)(F)F)cc1-c1cnc(N2CCc3cc(S(=O)(=O)Nc4c(F)cc(Cl)cc4F)cc(N4CCCC4=O)c32)nc1 | EIF2AK4 S808G C-terminal kinase domain | cell-free assay | competition with immobilised ligand | 1 µM | 100 |
| O=C(Nc1c[nH]nc1C(=O)NC1CCNCC1)c1cc(F)cc(F)c1 | EIF2AK4 S808G C-terminal kinase domain | binding | competition with immobilised ligand | 1 µM | 100 |
| CN(CCCC(F)(F)F)c1nccc(-c2cnn3ncccc23)n1 | EIF2AK4 S808G | binding |  | 1 µM | 99 |
| CNC(=O)[C@@H]1CC[C@@H](n2c(-c3ccc4cnccc4c3)nc3ccc(C(=O)NCc4cccc(C(N)=O)c4)cc32)C1 | EIF2AK4 S808G C-terminal kinase domain | binding | competition with immobilised ligand | 1 µM | 82 |
| c1cnn2ncc(-c3ccnc(N4CCC45COC5)n3)c2c1 | EIF2AK4 S808G | binding |  | 1 µM | 100 |
| O=C(NCc1ncc(C(F)(F)F)cc1Cl)c1ccc2c(c1)C1(CCS(=O)(=O)CC1)[C@@H](C1CC1)N2S(=O)(=O)c1ccc(F)cc1 | EIF2AK4 S808G C-terminal kinase domain | cell-free assay | competition with immobilised ligand | 1 µM | 100 |
| N[C@H]1CCN(c2nccc(-c3cnn4ncccc34)n2)C1 | EIF2AK4 S808G | binding |  | 1 µM | 100 |
| CN1CCN(c2ccc(Nc3nccc(-c4cccc([N+](=O)[O-])c4)n3)cc2C(F)(F)F)CC1 | EIF2AK4 S808G | binding |  | 10 µM | 0.2 |
